Experimental findings from ChEMBL document CHEMBL1155082, “Chemo-enzymatic synthesis of a series of 2,4-syn-functionalized (S)-glutamate analogues: new insight into the structure-activity relation of ionotropic glutamate receptor subtypes 5, 6, and 7” (J Med Chem, 2008) are described below.

In assay [1] the test system is Escherichia coli. Kind of assay: Activity at Escherichia coli JM103 aspartate aminotransferase. The method in brief: (§1)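 E. coli AAT purified from overexpressing JM103 carrying pUC119-aspC. Run at 25 °C in 0.1 M potassium phosphate pH 7.6 with 40 mM Asp, 0.2 mM NADH, 0.1-10 mM ketoacid substrate, 0.05 UI AAT and 2 UI malic dehydrogenase coupling. Rates taken from linear OD decay at 340 nm. Kinetic parameters and standard errors from Hanes-Woolf plot by least squares.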

The test system of assay [2] is Escherichia coli. Kind of assay: Activity at Escherichia coli JM103 aspartate aminotransferase relative to alpha-ketoglutarate. Summed up: as §1
The nature of assay [3]: Displacement of [3H]AMPA from AMPA receptor in rat synaptosomes. Type of assay: subcellular, Brain. On the technique in general: In a radioligand displacement assay an active substance lowers the binding of a labelled ligand.
The next assay deals with Glutamate NMDA receptor. The assay can be described thus: Displacement of [3H]CGP 39653 from NMDA receptor in rat synaptosomes. The assay is classed as subcellular, Brain.
Assay [4] in a line: Displacement of [3H]KA from KA receptor in rat synaptosomes. The assay is classed as subcellular, Brain.
Assay [5] concerns the target Metabotropic glutamate receptor 3 (Rattus norvegicus, UniProt P31422). Kind of assay: Displacement of [3H][…] from rat mGluR3 expressed in CHO cells by SPA. Type of assay: cell-based. The method in brief:
(§2)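 Membranes from transiently transfected CHO cells harvested 48 h post-transfection, protein by Bradford, stored at -80 °C. SPA binding at 10 µg protein/well in 50 mM Tris-HCl pH 7.0 with 2 mM MgCl2, 2 nM [3H]LY341495 and WGA-SPA beads. Incubated 45 min on ice, then overnight at 4 °C. Nonspecific binding with 10 µM LY341495. Ki by Cheng-Prusoff.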

Assay [6] has as its target T1, Metabotropic glutamate receptor 2 (Rattus norvegicus, UniProt P31421). Kind of assay: Displacement of [3H][…] from rat mGluR2 expressed in CHO cells by SPA. Type of assay: cell-based. The method in brief: as §2
The target in assay [7] is Metabotropic glutamate receptor 5 (Rattus norvegicus, UniProt P31424). The assay can be described thus: Activity at rat mGluR5 expressed in HEK293 cells assessed as calcium mobilization by FLIPR. Type of assay: functional, cell-based. Summed up:
(§3)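 Rat receptor cDNA transiently transfected into HEK293 (Lipofectamine Plus), seeded 24 h later, assayed next day. Cells loaded with 3 µM Fluo-4/0.01% pluronic in HEPES-buffered HBSS pH 7.4 with BSA and 2.5 mM probenecid, 1 h, 37 °C. Glutamate at EC80 or EC10 added with compound. FLIPR read over 3 min at room temperature. Maximum fluorescence change fitted by Hill equation.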

The target in assay [8] is Metabotropic glutamate receptor 1 (Rattus norvegicus, UniProt P23385). Kind of assay: Activity at rat mGluR1 expressed in HEK293 cells assessed as calcium mobilization by FLIPR. Type of assay: functional, cell-based. Summed up:
as §3
For orientation: A change in cytosolic calcium serves as a functional read-out for many receptors and channels.

Assay [9] has as its target T1, Metabotropic glutamate receptor 2. The assay can be described thus: Activity at rat mGluR2 expressed in CHO cells assessed as calcium mobilization by FLIPR. Type of assay: functional, cell-based. Summed up: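 Rat mGluR2 cDNA co-transfected 8:2 with C. elegans GR Qi3 chimera cDNA into CHO cells (Lipofectamine Plus, 10 µg DNA/~7×10^6 cells). Fluo-4 loading for 1 h at 37 °C. Stimulation with EC80 or EC10 glutamate plus compound. FLIPR maximum fluorescence change over 3 min at room temperature, baseline-subtracted, fitted by Hill equation.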

Assay [10] has as its target Glutamate receptor ionotropic, kainate 1 (Rattus norvegicus, UniProt P22756). Kind of assay: Displacement of [3H]SYM2081 from rat recombinant iGluR5.
Assay [11] deals with Glutamate receptor ionotropic, kainate 2 (Rattus norvegicus, UniProt P42260). Kind of assay: Displacement of [3H]SYM2081 from rat recombinant iGluR6.
The target of assay [12] is Metabotropic glutamate receptor 4 (Homo sapiens, UniProt Q14833). The assay can be described thus: Activity at mGluR4 assessed as calcium mobilization by FLIPR. The assay is classed as functional.
Metabotropic glutamate receptor 4, sequence (Q14833 whole entry): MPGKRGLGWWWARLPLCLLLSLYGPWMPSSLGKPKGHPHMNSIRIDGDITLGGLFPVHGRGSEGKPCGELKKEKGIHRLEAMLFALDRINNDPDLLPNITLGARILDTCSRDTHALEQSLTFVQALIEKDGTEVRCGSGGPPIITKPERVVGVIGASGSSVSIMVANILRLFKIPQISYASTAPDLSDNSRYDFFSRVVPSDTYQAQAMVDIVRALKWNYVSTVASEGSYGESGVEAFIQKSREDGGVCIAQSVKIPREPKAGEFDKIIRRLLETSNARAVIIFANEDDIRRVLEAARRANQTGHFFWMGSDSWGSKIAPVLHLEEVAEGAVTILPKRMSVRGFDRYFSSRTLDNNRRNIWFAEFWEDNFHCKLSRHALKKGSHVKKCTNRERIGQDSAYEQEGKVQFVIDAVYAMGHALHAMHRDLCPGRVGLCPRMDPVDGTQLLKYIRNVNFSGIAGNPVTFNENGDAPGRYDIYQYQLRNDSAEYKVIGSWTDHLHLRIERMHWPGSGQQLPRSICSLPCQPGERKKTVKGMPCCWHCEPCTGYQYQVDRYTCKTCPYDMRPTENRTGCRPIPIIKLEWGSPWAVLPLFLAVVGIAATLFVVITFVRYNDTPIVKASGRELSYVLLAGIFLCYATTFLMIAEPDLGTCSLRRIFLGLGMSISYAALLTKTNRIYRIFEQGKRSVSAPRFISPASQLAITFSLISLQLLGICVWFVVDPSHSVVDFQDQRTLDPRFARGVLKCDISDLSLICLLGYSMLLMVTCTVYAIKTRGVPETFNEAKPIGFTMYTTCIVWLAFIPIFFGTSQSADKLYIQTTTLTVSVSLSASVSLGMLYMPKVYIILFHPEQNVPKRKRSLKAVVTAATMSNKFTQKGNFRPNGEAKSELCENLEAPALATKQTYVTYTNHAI
Assay [13] has as its target T2, Glutamate receptor ionotropic, kainate 4 (Rattus norvegicus, UniProt Q01812).
T2 sequence (Q01812 whole entry): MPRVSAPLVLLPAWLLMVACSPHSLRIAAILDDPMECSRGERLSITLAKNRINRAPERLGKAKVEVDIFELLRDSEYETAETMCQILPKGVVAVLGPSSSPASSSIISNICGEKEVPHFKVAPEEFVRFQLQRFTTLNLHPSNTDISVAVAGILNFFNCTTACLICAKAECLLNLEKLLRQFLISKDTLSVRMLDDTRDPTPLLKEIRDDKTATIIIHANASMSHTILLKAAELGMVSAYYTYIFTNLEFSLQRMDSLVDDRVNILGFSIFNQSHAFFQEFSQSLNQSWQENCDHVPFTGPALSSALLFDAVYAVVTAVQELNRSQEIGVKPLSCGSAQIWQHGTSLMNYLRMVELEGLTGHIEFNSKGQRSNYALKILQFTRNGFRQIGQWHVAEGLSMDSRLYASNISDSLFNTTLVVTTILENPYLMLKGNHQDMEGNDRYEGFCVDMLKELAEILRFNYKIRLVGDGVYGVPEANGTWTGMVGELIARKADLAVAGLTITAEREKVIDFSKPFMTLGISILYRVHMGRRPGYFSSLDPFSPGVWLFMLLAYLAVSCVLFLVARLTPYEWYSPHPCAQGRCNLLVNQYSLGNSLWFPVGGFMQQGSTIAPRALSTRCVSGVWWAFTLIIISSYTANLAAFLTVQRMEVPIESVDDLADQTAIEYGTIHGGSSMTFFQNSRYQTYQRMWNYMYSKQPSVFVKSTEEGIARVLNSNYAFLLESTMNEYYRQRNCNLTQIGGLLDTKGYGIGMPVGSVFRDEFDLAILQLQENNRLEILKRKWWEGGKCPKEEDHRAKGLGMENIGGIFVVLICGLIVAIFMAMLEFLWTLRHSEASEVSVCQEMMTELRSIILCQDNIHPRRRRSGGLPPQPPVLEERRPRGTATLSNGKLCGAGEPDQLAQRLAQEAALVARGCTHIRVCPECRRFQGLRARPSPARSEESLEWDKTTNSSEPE
The assay can be described thus: Binding affinity to rat cloned KA1 receptor.

Glutamate receptor ionotropic, kainate 1, sequence (P22756 whole entry): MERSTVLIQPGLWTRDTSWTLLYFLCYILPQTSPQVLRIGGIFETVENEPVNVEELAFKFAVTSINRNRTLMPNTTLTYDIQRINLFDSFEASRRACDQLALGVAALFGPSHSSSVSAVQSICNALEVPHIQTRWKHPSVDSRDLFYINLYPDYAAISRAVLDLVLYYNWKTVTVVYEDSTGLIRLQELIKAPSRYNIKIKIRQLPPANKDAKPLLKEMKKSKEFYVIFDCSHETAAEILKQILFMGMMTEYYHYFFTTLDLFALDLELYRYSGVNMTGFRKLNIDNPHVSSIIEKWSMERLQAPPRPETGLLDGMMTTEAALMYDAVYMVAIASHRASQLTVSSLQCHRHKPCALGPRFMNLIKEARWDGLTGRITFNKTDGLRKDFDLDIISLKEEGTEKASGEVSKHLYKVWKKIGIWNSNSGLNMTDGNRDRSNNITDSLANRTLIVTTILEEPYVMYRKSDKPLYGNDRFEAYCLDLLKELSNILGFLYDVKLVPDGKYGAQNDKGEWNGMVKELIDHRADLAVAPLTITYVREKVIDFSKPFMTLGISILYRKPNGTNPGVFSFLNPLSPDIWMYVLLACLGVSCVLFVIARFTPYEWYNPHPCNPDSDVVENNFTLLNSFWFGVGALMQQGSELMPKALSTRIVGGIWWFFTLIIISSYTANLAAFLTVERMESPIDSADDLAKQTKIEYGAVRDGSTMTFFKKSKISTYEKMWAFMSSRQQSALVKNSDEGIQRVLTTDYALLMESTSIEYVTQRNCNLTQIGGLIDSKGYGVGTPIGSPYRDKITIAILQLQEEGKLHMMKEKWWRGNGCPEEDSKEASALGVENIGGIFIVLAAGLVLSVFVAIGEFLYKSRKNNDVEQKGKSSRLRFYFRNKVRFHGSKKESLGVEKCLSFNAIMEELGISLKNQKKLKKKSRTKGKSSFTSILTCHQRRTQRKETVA
T1 sequence (P31421 whole entry): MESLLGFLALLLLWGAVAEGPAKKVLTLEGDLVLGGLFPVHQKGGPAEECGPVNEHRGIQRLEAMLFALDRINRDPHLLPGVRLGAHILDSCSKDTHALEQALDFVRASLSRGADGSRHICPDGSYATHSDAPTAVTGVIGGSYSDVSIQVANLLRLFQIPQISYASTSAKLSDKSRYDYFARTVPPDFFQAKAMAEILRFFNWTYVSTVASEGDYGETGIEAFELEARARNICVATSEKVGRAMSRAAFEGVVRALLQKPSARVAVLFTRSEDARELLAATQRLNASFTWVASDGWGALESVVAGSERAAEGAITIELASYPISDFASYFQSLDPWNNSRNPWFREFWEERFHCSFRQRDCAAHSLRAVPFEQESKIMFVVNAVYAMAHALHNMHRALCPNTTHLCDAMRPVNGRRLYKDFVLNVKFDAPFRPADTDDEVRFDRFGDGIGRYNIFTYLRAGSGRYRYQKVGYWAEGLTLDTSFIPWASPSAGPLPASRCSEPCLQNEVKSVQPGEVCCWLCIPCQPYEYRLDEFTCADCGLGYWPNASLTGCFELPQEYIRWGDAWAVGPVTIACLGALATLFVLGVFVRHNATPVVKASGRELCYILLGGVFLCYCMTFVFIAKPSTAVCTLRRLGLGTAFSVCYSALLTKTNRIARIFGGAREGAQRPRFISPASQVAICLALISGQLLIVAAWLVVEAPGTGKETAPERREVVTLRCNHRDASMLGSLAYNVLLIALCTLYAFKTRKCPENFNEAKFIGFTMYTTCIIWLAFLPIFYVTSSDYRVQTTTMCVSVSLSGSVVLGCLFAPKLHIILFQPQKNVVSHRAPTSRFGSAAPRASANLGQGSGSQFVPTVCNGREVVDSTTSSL
Metabotropic glutamate receptor 1, sequence (P23385 whole entry): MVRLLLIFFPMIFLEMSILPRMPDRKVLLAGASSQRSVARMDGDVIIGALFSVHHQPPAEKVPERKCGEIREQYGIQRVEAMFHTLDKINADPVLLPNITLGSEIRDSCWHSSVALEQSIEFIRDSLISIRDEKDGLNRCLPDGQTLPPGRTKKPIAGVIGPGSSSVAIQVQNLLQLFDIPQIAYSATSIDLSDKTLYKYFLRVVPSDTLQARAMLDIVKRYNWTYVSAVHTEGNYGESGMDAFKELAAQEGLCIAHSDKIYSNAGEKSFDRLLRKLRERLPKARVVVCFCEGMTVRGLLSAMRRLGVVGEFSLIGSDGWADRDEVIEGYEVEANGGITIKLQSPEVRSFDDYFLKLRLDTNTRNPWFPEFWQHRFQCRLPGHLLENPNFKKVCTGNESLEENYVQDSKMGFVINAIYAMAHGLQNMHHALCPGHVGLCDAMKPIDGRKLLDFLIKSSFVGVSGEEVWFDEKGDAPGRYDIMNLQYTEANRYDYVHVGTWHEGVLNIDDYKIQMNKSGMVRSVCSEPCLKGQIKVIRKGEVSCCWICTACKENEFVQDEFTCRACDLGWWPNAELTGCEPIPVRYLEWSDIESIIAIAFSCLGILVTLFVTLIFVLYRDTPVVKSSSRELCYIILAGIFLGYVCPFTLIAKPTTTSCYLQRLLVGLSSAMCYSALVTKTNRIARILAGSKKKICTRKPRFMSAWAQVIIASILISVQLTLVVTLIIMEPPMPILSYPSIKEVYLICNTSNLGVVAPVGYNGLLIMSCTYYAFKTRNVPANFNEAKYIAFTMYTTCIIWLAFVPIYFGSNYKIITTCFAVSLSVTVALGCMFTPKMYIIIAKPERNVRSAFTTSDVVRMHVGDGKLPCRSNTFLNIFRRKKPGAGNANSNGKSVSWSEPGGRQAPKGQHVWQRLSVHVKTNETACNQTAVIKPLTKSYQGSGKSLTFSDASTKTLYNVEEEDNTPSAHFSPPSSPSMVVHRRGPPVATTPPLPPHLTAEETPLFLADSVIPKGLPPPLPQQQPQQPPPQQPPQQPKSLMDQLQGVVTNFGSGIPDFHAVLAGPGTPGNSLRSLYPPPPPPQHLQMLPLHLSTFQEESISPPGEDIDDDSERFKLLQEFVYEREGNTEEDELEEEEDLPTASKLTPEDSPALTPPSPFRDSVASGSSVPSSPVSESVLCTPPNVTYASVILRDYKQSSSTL
Metabotropic glutamate receptor 3, sequence (P31422 whole entry): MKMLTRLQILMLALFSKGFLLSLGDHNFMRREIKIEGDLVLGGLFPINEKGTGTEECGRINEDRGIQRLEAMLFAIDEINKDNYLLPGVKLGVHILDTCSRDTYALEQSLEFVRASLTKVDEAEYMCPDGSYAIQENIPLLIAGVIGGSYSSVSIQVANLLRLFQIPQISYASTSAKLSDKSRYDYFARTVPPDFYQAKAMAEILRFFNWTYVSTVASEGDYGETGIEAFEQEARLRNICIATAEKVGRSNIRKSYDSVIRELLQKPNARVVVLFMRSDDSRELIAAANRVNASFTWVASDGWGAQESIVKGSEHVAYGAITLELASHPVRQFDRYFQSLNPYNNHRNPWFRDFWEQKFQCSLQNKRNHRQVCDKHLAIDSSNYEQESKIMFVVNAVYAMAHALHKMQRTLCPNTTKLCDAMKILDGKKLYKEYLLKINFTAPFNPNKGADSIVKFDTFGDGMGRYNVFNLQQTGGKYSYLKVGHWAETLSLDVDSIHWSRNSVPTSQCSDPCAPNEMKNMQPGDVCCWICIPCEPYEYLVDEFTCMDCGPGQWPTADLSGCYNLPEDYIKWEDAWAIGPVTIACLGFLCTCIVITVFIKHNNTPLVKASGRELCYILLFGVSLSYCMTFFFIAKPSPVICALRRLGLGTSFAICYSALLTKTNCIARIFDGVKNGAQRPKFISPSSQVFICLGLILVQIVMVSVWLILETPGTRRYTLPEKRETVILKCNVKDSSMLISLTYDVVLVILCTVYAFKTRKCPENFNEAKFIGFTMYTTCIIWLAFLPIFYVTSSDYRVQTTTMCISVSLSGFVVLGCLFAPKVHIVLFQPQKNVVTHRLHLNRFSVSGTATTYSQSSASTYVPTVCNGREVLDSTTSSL

One may read the Km as the concentration of substrate that gives half-maximal velocity. For the molecule `O=C(O)C(=O)CC(COCc1ccccc1)C(=O)O` (racemic), in the assay with Escherichia coli [1], the Km is 90 µM. Moreover, the kcat in the assay on Escherichia coli [2] came out at 11%.
In general, IC50 refers to the concentration needed to halve the response being measured. As for `N[C@@H](C[C@@H](CCC(=O)O)C(=O)O)C(=O)O`, the IC50 in [3] and in assay [4] was greater than 100 µM each time. On Glutamate NMDA receptor, the Ki was found to be 52 µM.
One may read the pIC50 as −log10 of the IC50, conventionally taken in molar units. A higher pIC50 goes with a low IC50. Broadly, the EC50 is the concentration giving half of the maximal effect. In the case of `NC(=O)CC[C@H](C[C@H](N)C(=O)O)C(=O)O`, the IC50 in [3] was 25 µM; in assay [4], 16 µM. The pIC50 in assay [3] is 4.6; in assay [4], 4.8. For the same molecule, the Ki in [5] is greater than 1000 µM; in assay [6] it was greater than 1000 µM; at Glutamate NMDA receptor, greater than 100 µM; in [10] (read-out: Ki), 0.00745 µM; in [11] (read-out: Ki), 9.66 µM. For the same molecule, the EC50 in assay [7], in assay [8], in [9] and in [12] was greater than 100 µM each time.
On to `C[C@H](C[C@H](N)C(=O)O)C(=O)O` [2S,4R-4-METHYLGLUTAMATE], for which the Ki in [11] (read-out: Ki) amounted to 0.017 µM.
As for `N[C@@H](C[C@@H](CC(=O)O)C(=O)O)C(=O)O`, the values for the IC50 in assay [3] and in assay [4] were greater than 100 µM and 39 µM, respectively. Besides, the Ki at Glutamate NMDA receptor was greater than 100 µM. This molecule displayed a pIC50 in assay [4] of 4.41.
On to `CNC(=O)CC[C@H](C[C@H](N)C(=O)O)C(=O)O`, for which the IC50 in assay [3] was determined as 32 µM; in assay [4] it was 29 µM. Further, the pIC50 in [3] turned out to be 4.51; in [4] it was 4.54. In addition, the Ki in assay [5] is greater than 1000 µM; in [6] it was greater than 1000 µM; on Glutamate NMDA receptor, greater than 100 µM; in assay [10] (read-out: Ki) it was 0.00381 µM; in [11] (read-out: Ki), 0.123 µM; in [11] (read-out: pKi (converted)), 0.12 µM. The EC50 in assay [7], in assay [8], in assay [9] and in assay [12] was greater than 100 µM each time.
For `CCNC(=O)CC[C@H](C[C@H](N)C(=O)O)C(=O)O`, the IC50 in assay [3] came to 74 µM; in assay [4] it was 41 µM. Moreover, the values for the pIC50 in [3] and in [4] were 4.13 and 4.39, respectively. Further, the Ki in [5] is greater than 1000 µM; in [6], greater than 1000 µM; at Glutamate NMDA receptor, greater than 100 µM; in [10] (read-out: Ki), 0.641 µM; in assay [11] (read-out: Ki) it was 10.6 µM; in [11] (read-out: pKi (converted)), 10.2 µM. Also, the EC50 in assay [7], in assay [8], in [9] and in assay [12] was greater than 100 µM throughout.
`N[C@@H](C[C@@H](COCc1ccccc1)C(=O)O)C(=O)O` showed an IC50 in assay [3] greater than 100 µM. On Glutamate NMDA receptor, the Ki was determined as 26 µM. In [4], this molecule yielded an IC50 of 12 µM and a pIC50 of 4.93.
With `N[C@@H](C[C@@H](CCC(=O)NCc1ccccc1)C(=O)O)C(=O)O`, the half-inhibitory concentration (IC50) in assay [3] and in assay [4] was greater than 100 µM throughout. For the same molecule, the Ki at Glutamate NMDA receptor is 72 µM; in assay [10] (read-out: Ki), 0.138 µM; in assay [11] (read-out: Ki), greater than 100 µM.
Turning to `COC(=O)CCC(CC(=O)C(=O)O)C(=O)O` (racemic), the Km in the assay with Escherichia coli [1] is 610 µM. Moreover, the kcat in the assay on Escherichia coli [2] was found to be 33.6%.
Consider `C/C(=C\C=C\[C@@H](C)C(=O)O)[C@H]1CN[C@H](C(=O)O)[C@H]1CC(=O)O` [DOMORIC ACID], for which the Ki in [13] is 0.04 µM; in assay [10] (read-out: Ki), 0.00111 µM; in assay [10] (read-out: pKi (converted)), 0.00107 µM; in assay [11] (read-out: Ki), 0.00604 µM; in assay [11] (read-out: pKi (converted)), 0.00575 µM.
As for `N[C@@H](Cn1oc(=O)[nH]c1=O)C(=O)O` [QUISQUALATE], the Ki in assay [10] (read-out: Ki) came out at 0.171 µM.
On to `N[C@@H](C[C@@H](CO)C(=O)O)C(=O)O`, for which, in [3], the IC50 is 44 µM and the pIC50 was determined as 4.35. Moreover, the Ki at Glutamate NMDA receptor came out at 15 µM. In assay [4], the IC50 amounted to 0.24 µM and the pIC50 turned out to be 6.62.
In [13], `C=C(C)[C@H]1CN[C@H](C(=O)O)[C@H]1CC(=O)O` [KAINIC ACID] had a Ki of 0.0047 µM.
For `COC(=O)CC[C@H](C[C@H](N)C(=O)O)C(=O)O`, the IC50 in assay [3] worked out at 31 µM; in assay [4] it was 7.9 µM. The pIC50 was determined as 4.51 in assay [3] and 5.1 in assay [4]. Further, the Ki in assay [5] was greater than 1000 µM; in assay [6] it was greater than 1000 µM; at Glutamate NMDA receptor it was greater than 100 µM; in assay [10] (read-out: Ki), 0.0428 µM; in [10] (read-out: pKi (converted)), 0.0417 µM; in assay [11] (read-out: Ki), 6.67 µM. Besides, the Ki in assay [11] (read-out: pKi (converted)) is 6.17 µM. The EC50 in assay [7], in assay [8], in assay [9] and in [12] was greater than 100 µM each time.
On to `COC(=O)CC(CC(=O)C(=O)O)C(=O)O` (racemic), for which the Km in the assay with Escherichia coli [1] was 1800 µM. In addition, the kcat in the assay on Escherichia coli [2] turned out to be 41%.
As to `O=C(O)C(=O)CC(CO)C(=O)O` (racemic), the Km with Escherichia coli [1] came out at 4700 µM. The kcat in the assay on Escherichia coli [2] turned out to be 1.6%.
`O=C(O)CC(CC(=O)C(=O)O)C(=O)O` (racemic): the Km in the assay with Escherichia coli [1] was found to be 30100 µM. Also, in the assay with Escherichia coli [2], the kcat turned out to be 1.1%.
